Screens from PubChem.
T cruzi intra – inhibitors of intracellular Trypanosoma cruzi, primary screen, cell-based, plate reader, single point, set 2; actives 4.9% (n = 22,000); intracellular Trypanosoma cruzi in host cells; activity score (inhibition), % at 5.01 µM; in the data active means activity score above about 55%;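 further: parasites and compound incubated about four days before reading; 0% = median of neutral control wells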
INS-1E rescue – protection of INS-1E cells from cytokine death, primary screen, ATP luminescence, single point | INS-1E cytokine-induced death, 48 h; normalised: neutral wells 0, positive control 100 | protection from cytokine-induced ATP loss, % at 10 µM | actives 0.1% (n = 20,000) | AID 488910, 2010;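 active means mean replicate protection from cytokine-induced ATP loss at least 50% and at least 75% of replicates each reaching 50%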
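Assay system: INS-1E rat cells / Quantity: 8000 cells per well / Medium: RPMI without phenol red, 5% FBS / Probe or stimulus: three-cytokine cocktail (IFN-γ, TNF-α, IL-1β) / Dosing: one compound concentration, pin transfer / Timing: 48 h co-treatment, 10 min post-lysis read / Technique: CellTiter-Glo luminescence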
A1 apoptosis 2 – A1 inhibitors via caspase activation, primary screen, cell-based, luminescence, HTS, two replicates | caspase activation, % (test concentration not listed) | 24,000 tested, under 10 active | AID 2465, 2010 | MEF A1-2A-BIM cells, caspase-Glo luminescence, 3 h; percent of clofoctol response, DMSO zero; in the data active means caspase activation above about 5.9%
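Material: mouse embryonic fibroblasts co-expressing A1 and BIM (A1-2A-BIM), primed for A1 dependence / Quantity: 2500 cells/well / Buffer or medium: RPMI-1640 growth medium with 10% FBS / Doses: 50 nL compound per well, pinned / Schedule: 3 h compound exposure at 37 °C / Signal: Caspase-Glo luminescence (DEVD substrate) / Measure: Caspase-3/7 activation, seen as rise in luminescence signal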
Starred values were filed as active, the others as inactive; . = no result shown. This excerpt belongs to a sample that is enriched for hits.

SMILES | T cruzi intra | INS-1E rescue | A1 apoptosis 2
O=C(NO)c1ccc(C(=O)N/N=C/c2ccc(O)c(O)c2O)cc1 | . | . | 0
COc1ccc(CN(C)C[C@@H]2Oc3ccc(NC(=O)Nc4ccc(C(F)(F)F)cc4)cc3CC(=O)N([C@H](C)CO)C[C@@H]2C)cc1 | . | -89 | -1
Cc1ccc(S(=O)(=O)Nc2ccc3c(c2)CC(=O)N([C@H](C)CO)C[C@@H](C)[C@@H](CN(C)Cc2ccc(Oc4ccccc4)cc2)O3)cc1 | 65* | -22 | .
COC(=O)CCCCCCC(=O)N/N=C/c1cccc(B(O)O)c1 | -13 | -1 | 0
C[C@@H]1CN([C@@H](C)CO)C(=O)Cc2cc(NC(=O)Nc3ccc(C(F)(F)F)cc3)ccc2O[C@@H]1CN(C)Cc1ccc2c(c1)OCO2 | 58* | -35 | .
C[C@@H]1CN([C@H](C)CO)C(=O)c2cccc(NC(=O)C3CC3)c2O[C@@H]1CN(C)Cc1ccc(C(F)(F)F)cc1 | -17 | -1 | .
COC(=O)CCCCCCC(=O)N/N=C/c1ccc(C)o1 | -4 | -4 | .
C[C@H]1CN([C@@H](C)CO)C(=O)c2cc(NC(=O)Nc3cccc4ccccc34)ccc2O[C@@H]1CN(C)Cc1ccc2c(c1)OCO2 | 3 | -20 | 1
C[C@H]1CN([C@@H](C)CO)C(=O)Cc2cc(NS(=O)(=O)c3ccc(F)cc3)ccc2O[C@@H]1CN(C)Cc1ccc(Oc2ccccc2)cc1 | 66* | -19 | 2
C[C@@H]1CN([C@@H](C)CO)C(=O)c2cc(NC(=O)Nc3cccc4ccccc34)ccc2O[C@@H]1CN(C)S(=O)(=O)c1ccc(F)cc1 | 28 | -13 | -1
O=C(N/N=C/c1ccc(C(F)(F)F)cc1)c1ccccc1O | -1 | -13 | -6
C[C@@H]1CN([C@H](C)CO)C(=O)c2cc(NC(=O)Nc3cccc4ccccc34)ccc2O[C@H]1CN(C)Cc1ccc(Oc2ccccc2)cc1 | 53 | . | 1
Cc1nnc(Sc2ccc(/C=N/NC(=O)CCCCCCC(=O)Nc3ccccc3O)o2)n1C | -3 | 1 | .
C[C@H]1CN([C@@H](C)CO)C(=O)c2cccc(NC(=O)CCCCCC(=O)Nc3ccccc3N)c2O[C@@H]1CN(C)CC1CC1 | 77* | 19 | 2
C[C@@H]1CN([C@@H](C)CO)C(=O)Cc2cc(NS(=O)(=O)c3cccs3)ccc2O[C@@H]1CN(C)Cc1ccc(Oc2ccccc2)cc1 | 63* | -20 | .
C[C@H](CO)N1C[C@H](C)[C@H](CN(C)C(=O)NC2CCCCC2)Oc2ccc(NC(=O)Cc3ccccc3)cc2C1=O | 11 | -5 | 0
O=C(O)CCCCCC(=O)N=NC=C1C=CN(O)C=C1 | -6 | -10 | 1
C[C@H](CO)N1C[C@H](C)[C@H](CN(C)Cc2ccc(C(=O)Nc3ccccc3N)cc2)Oc2ccc(NC(=O)Cc3ccccc3)cc2CC1=O | 64* | 45 | .
C[C@@H]1CN([C@H](C)CO)C(=O)Cc2cc(NS(=O)(=O)c3ccc(Cl)cc3)ccc2O[C@@H]1CN(C)Cc1ccc(C(F)(F)F)cc1 | 54 | -19 | 0
C[C@@H]1CN([C@H](C)CO)C(=O)c2cc(NC(=O)Nc3ccc(C(F)(F)F)cc3)ccc2O[C@@H]1CN(C)C(=O)Nc1ccc(C(F)(F)F)cc1 | 41 | -15 | .
CC(C)NC(=O)Nc1cccc2c1O[C@@H](CN(C)Cc1ccc(C(=O)Nc3ccccc3N)cc1)[C@@H](C)CN([C@@H](C)CO)C2=O | 27 | -15 | 1
C[C@@H]1CN([C@H](C)CO)C(=O)Cc2cc(NC(=O)CCCCCC(=O)Nc3ccccc3N)ccc2O[C@@H]1CN(C)Cc1ccc(-c2ccccc2)cc1 | -28 | 5 | .
Cc1ccc(S(=O)(=O)Nc2ccc3c(c2)C(=O)N([C@H](C)CO)C[C@H](C)[C@H](CN(C)C(=O)Nc2ccc(C(F)(F)F)cc2)O3)cc1 | -2 | . | 1
C[C@H](CO)N1C[C@H](C)[C@H](CN(C)C(=O)Nc2ccc(C(F)(F)F)cc2)Oc2ccc(NC(=O)Nc3ccc(C(F)(F)F)cc3)cc2C1=O | 74* | -20 | .
COc1ccc(S(=O)(=O)Nc2ccc3c(c2)CC(=O)N([C@H](C)CO)C[C@@H](C)[C@H](CN(C)Cc2ccccc2)O3)cc1 | 66* | 3 | 0
SMILES | T cruzi intra | INS-1E rescue | A1 apoptosis 2
C[C@H]1CN([C@@H](C)CO)C(=O)Cc2cc(NC(=O)Cc3cn(C)c4ccccc34)ccc2O[C@@H]1CN(C)Cc1ccc(Oc2ccccc2)cc1 | 51 | -15 | .
C[C@H](CO)N1C[C@H](C)[C@H](CN(C)Cc2ccc(C(=O)Nc3ccccc3N)cc2)Oc2ccc(NC(=O)C3CCCCC3)cc2CC1=O | 61* | 29 | .
C/C=C(C)\C=N\NC(=O)CCCCC(=O)NO | -1 | 10 | 0
C[C@H](CO)N1C[C@H](C)[C@@H](CN(C)CC2CC2)Oc2c(NC(=O)CCCCCC(=O)Nc3ccccc3N)cccc2C1=O | 72* | 6 | 0
O=C(O)CCCCCC(=O)N/N=C/c1ccccc1[N+](=O)[O-] | -19 | 8 | 1
CC1(C)[C@H]2CC=C(/C=N\NC(=O)c3ccccc3O)[C@@H]1C2 | 5 | -9 | -1
C[C@H](CO)N1C[C@H](C)[C@@H](CN(C)Cc2ccc(Cl)c(Cl)c2)Oc2ccc(NC(=O)Cc3cn(C)c4ccccc34)cc2C1=O | -4 | -9 | 0
COc1ccc(NC(=O)Nc2cccc3c2O[C@H](CN(C)Cc2ccc(C(F)(F)F)cc2)[C@H](C)CN([C@@H](C)CO)C3=O)cc1 | -11 | -10 | 0
C[C@@H]1CN([C@H](C)CO)C(=O)c2cccc(NS(=O)(=O)c3ccc(Cl)cc3)c2O[C@H]1CN(C)Cc1ccc(C(=O)Nc2ccccc2N)cc1 | 65* | 2 | 0
CC(C)(C)OC(=O)N1CCC[C@H]1/C=N/NC(=O)CCCCC(=O)NO | -4 | 2 | .
COC(=O)CCCCCCC(=O)N/N=C/c1ccccc1OCCO | -9 | 5 | 1
C[C@H]1CN([C@@H](C)CO)C(=O)Cc2cc(NC(=O)Nc3ccccc3)ccc2O[C@H]1CN(C)Cc1ccc(C(=O)Nc2ccccc2N)cc1 | 69* | 12 | 0
